For experiment [1], the species on record is Homo sapiens. The experiment in a line: (§1) P50e is the value in the presence of the effector in whole blood in experiment 1 (in vitro). Format: functional. The essentials: (§2)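 Heparinized whole blood from healthy volunteers, kept on ice, was given the effector sodium salt from a 200 mM DMSO stock to 5.0 mM final. It was tonometered about 10-12 min at 37 °C and equilibrated at 20%, 40% and 60% O₂. pH, pCO₂, pO₂ and sO₂ were read by blood gas analyzer and co-oximeter, at least in duplicate. ΔP50 = P50e − P50c.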

The target in experiment [2] is T1, Hemoglobin HbA (Homo sapiens) (UniProt P69905+P68871). The experiment in a line: Ratio of P50e to P50c (P50 control value with no effector present, 5 mmHg). It counts as functional. The procedure, abridged: (§3)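 Purified stripped human adult Hb in 50 mM bis-Tris, 100 mM NaCl, pH 7.2, at 60-70 µM heme, with effector at 0.5 mM. Catalase and EDTA were added, and the sample was saturated with carbogen. The curve was recorded on a Hemox analyzer as O₂ pressure was lowered over 45-60 min, with saturation read at 577/586.2 nm. P50 came from linear regression of 40-60% saturation points. Single runs, each with its own no-effector control.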

The target in experiment [3] is T1, Hemoglobin HbA (Homo sapiens). The experiment can be described thus: Oxygen pressure at which hemoglobin is 50% saturated with oxygen in the presence of the effector. Format: functional. The procedure, abridged: as §3
For experiment [4], the species on record is Homo sapiens. The experiment can be described thus: (§4) P50e is the value in the presence of the effector in whole blood in experiment 2 (in vitro). It counts as functional. The essentials: as §2
Experiment [5] is described as follows: Hill coefficient at 50% saturation in the presence of effector.
For experiment [6], the species on record is Homo sapiens. The experiment in a line: (§5) P50C is the control value in whole blood in experiment. It counts as functional. The procedure, abridged: as §2
Experiment [7] can be described thus: The difference between P50e and P50c tested. Format: functional. The essentials:
as §2

Experiment [8] is described as follows: P50e is the value in the presence of the effector in whole blood in experiment 3 (in vitro). Format: functional, Homo sapiens. The essentials: as §2
Experiment [9] in a line: as §5. It counts as functional, Homo sapiens. The procedure, abridged: as §2
Experiment [10] in a line: as §4. Format: functional, Homo sapiens. The procedure, abridged:
as §2

Experiment [11] can be described thus: as §1. It counts as functional, Homo sapiens. The procedure, abridged: as §2

Structures are written as SMILES. Where “and” joins values, the source holds several entries; their conditions need not be identical. Equal values may be shown once.

T1 sequence (P68871 2-147 partner limits assumed): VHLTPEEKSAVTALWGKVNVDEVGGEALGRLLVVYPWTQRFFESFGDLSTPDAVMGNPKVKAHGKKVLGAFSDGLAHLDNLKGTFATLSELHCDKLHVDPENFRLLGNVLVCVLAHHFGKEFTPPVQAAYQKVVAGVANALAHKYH
T1 sequence (P69905 2-142 limits assumed): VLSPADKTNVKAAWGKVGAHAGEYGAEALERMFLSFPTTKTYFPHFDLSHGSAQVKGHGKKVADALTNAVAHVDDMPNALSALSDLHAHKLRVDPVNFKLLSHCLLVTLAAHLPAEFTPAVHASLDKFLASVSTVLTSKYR

Consider `Cc1cc(C)cc(NC(=O)Cc2ccc(O[C@]3(C(=O)O)CCC[C@H]3C)cc2)c1`, for which the results for the P50e (in the experiment listed under Homo sapiens [1]; in experiment [3]; in the experiment filed under Homo sapiens [4]) were 78.5 mmHg, 30.7 mmHg and 72.5 mmHg, respectively. Moreover, the P50e/P50c in [2] came out at 6.1. Moreover, the Hill coefficient (n50) in experiment [5] was 2.4 and 1.6. The compound further had a P50c in the experiment filed under Homo sapiens [6] of 27.9 mmHg. Also, in experiment [7], the ΔP50 (P50e minus P50c) is 47.6 mmHg.

Turning to `Cc1cc(C)cc(NC(=O)Cc2ccc(OC3(C(=O)O)CCCC3)cc2)c1`, the P50e amounted to 74.7 mmHg in the experiment filed under Homo sapiens [1], 25.7 mmHg in [3] and 67.7 mmHg in the experiment listed under Homo sapiens [4]. Besides, in [2], the P50e/P50c was determined as 5.1. Moreover, in experiment [5], the Hill coefficient (n50) is 2.4 and 1.66. The compound further registered a P50C in the experiment listed under Homo sapiens [6] of 28.9 mmHg. The ΔP50 (P50e minus P50c) in experiment [7] was determined as 42.3 mmHg.

Regarding `Cc1cc(C)cc(NC(=O)Cc2ccc(OC3(C(=O)O)CCCC3C)cc2)c1` (racemic), the P50e in the experiment listed under Homo sapiens [1] turned out to be 66 mmHg; in experiment [3], 21.6 mmHg; in the experiment filed under Homo sapiens [4] it was 67.2 mmHg. In experiment [2], the P50e/P50c was found to be 4.3. Also, the Hill coefficient (n50) in [5] was 2.3 and 1.6. In the experiment listed under Homo sapiens [6], this compound yielded a P50c of 26.5 mmHg. The compound also gave a ΔP50 (P50e minus P50c) in [7] of 40.1 mmHg.

Regarding `Cc1cc(C)cc(NC(=O)Cc2ccc(O[C@@]3(C(=O)O)CCC[C@@H]3C)cc2)c1`, the P50e in [8] was 42.4 mmHg; in experiment [10] it was 46.8 mmHg; in experiment [11], 49.7 mmHg; in experiment [3], 19.9 mmHg. The compound also came in with a P50c in experiment [9] of 25.7 mmHg. Besides, the P50e/P50c in [2] came out at 4. Besides, the Hill coefficient (n50) in experiment [5] was 2.6 and 1.8. This compound displayed a ΔP50 (P50e minus P50c) in experiment [7] of 20.6 mmHg.

On to `Cc1cc(C)cc(NC(=O)Cc2ccc(OC(C)(C)C(=O)O)cc2)c1` [EFAPROXIRAL], for which the P50e was determined as 76.5 mmHg in the experiment listed under Homo sapiens [1], 23.4 mmHg in experiment [3] and 73.4 mmHg in the experiment listed under Homo sapiens [4]. For the same compound, in experiment [2], the P50e/P50c came out at 4.7. The Hill coefficient (n50) in experiment [5] was 2.3 and 1.47. Further, the P50c in the experiment filed under Homo sapiens [6] stood at 29.8 mmHg. In [7], this compound showed a ΔP50 (P50e minus P50c) of 45.2 mmHg.

The record behind these values is ChEMBL document CHEMBL1132954, “Synthesis and structure-activity relationships of chiral allosteric modifiers of hemoglobin” (2000).
